Assay results reported in ChEMBL document CHEMBL6103596, “Design, Synthesis, and Biological Evaluation of BODIPY-Caged Resiquimod as a Dual-Acting Phototherapeutic” (J Med Chem, 2025).
Calls of active or inactive are those of the source. The rule behind the calls is not given here.

Experiments:
AD293 = assay: Cytotoxicity against human AD293 cells assessed as cell viability at 0.1 to 10 uM incubated for 24 hrs by MTT assay; type: toxicity, cell-based; details: ad293, 24 h, dose 0.1-10 µM
In short: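 AD293 cells seeded at 4 × 10^4 cells/well in DMEM with 10% FBS. Next day, compound (100 nM, 1 μM, 10 μM) or vehicle added in serum-free DMEM for 24 h, no irradiation. MTT (5 mg/mL reagent) added for 3 h at 37 °C, formazan dissolved in DMSO, absorbance read at 590 nm. Triplicate wells, four independent experiments.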

[1] = biological target: T1, Toll-like receptor 7 (Homo sapiens) (UniProt Q9NYK1); assay: Activation of TLR7 in human AD293 cells assessed as IkappaB-alpha degradation at 10 uM preincubated with NAC followed by compound addition and measured after 30 mins under 650nm red light irradiation by Western blot analysis; type: cell-based; details: filed as activator
T1 sequence (whole entry): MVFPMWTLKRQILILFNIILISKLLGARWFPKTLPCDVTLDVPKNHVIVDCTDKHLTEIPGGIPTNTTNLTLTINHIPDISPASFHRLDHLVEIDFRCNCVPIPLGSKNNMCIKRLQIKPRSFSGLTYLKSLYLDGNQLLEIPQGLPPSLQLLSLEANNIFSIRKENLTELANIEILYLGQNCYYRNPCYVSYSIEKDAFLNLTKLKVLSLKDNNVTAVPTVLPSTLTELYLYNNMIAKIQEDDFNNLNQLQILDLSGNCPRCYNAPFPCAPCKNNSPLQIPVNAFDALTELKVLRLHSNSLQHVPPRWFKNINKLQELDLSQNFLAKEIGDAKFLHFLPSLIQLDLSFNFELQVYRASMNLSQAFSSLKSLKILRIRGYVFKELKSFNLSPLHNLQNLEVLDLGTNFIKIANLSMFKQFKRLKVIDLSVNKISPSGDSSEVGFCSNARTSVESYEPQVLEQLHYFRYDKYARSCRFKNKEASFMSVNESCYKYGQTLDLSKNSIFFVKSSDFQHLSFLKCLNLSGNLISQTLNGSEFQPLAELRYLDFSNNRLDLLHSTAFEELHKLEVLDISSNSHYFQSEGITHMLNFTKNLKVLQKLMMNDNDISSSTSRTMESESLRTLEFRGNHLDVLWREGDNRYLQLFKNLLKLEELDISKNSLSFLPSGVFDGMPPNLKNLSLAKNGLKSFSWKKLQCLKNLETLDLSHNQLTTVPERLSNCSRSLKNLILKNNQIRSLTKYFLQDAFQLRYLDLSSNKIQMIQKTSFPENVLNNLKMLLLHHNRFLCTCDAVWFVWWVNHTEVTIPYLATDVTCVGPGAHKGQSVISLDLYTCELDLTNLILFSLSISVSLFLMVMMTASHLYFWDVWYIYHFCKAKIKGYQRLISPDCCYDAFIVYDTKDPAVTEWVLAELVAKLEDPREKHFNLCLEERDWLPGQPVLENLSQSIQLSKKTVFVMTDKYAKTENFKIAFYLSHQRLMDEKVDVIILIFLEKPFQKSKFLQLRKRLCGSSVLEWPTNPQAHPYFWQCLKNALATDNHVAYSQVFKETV
In short: (§1)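 Stable TLR7-expressing AD293 line made by TLR7 plasmid transfection and hygromycin B selection (250 μg/mL, 10 days). Cells pretreated with N-acetyl-cysteine, then given 10 μM compound, with or without 30 min 650 nm red-light irradiation. Lysates run on 10% SDS-PAGE and blotted to PVDF. Total IκB probed (1:1000) with GAPDH loading control, ECL detection. Means of three experiments.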

[2] = biological target: T1, Toll-like receptor 7 (Homo sapiens); assay: Activation of TLR7 in human AD293 cells assessed as IkappaB-alpha degradation at 10 uM preincubated with NAC followed by compound addition and measured after 30 mins by Western blot analysis; type: cell-based; in short: as §1
[3] = Upregulation of TNF-alpha mRNA expression in mouse RAW264.7 cells assessed as fold change at 100 nM preincubated with NAC followed by compound addition and measured after 30 mins under 650nm LED light irradiation by real-time PCR analysis; type: functional; details: 0.5 h
In short: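 RAW264.7 cells seeded at 0.3 million per 35 mm dish. Next day, pretreated with 10 mM N-acetyl-cysteine for 30 min, then given 100 nM compound and 650 nm LED light for 30 min. Total RNA taken 24 h later and reverse transcribed with random primers. SYBR real-time PCR run for 40 cycles (95/60/72 °C). Quantities calculated by the Ct method. Results given as fold change, means ± SD.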

[4] = Induction of superoxide anion radical assessed as DMPO-O2 radical adduct formation under light irradiation measured after 10 mins by ESR spectra analysis; type: functional
In short: (§2)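 ESR spectra recorded with DMPO as spin trap to detect superoxide and/or hydroxyl radical adducts, before and after 10 min irradiation of compound.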

[5] = Induction of hydroxyl radical assessed as DMPO-OH radical adduct formation under dark condition measured after 10 mins by ESR spectra analysis; type: functional; in short: as §2
[6] = Dark toxicity in human A549 cells assessed as cell viability at 10 uM under dark condition and measured after 72 hrs by CCK-8 method relative to control; type: cell-based; details: read-out: Activity
In short: (§3)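 A549, HaCaT and HeLa cells seeded at 2 × 10^3 cells/well in phenol red-free DMEM with 10% FBS. After 24 h, medium replaced with 1% DMSO containing 10 μM compound. After 90 min, one plate kept dark and one exposed to 530 or 650 nm LED (30 mW) for 15 min. Plates incubated 72 h, then CCK-8 read at 450 nm. Viability taken relative to dark control. Triplicates (HaCaT six).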

[7] = Phototoxicity in human A549 cells assessed as cell viability at 10 uM under 530 ot 650nm 30 mW LED light irradiation and measured after 72 hrs by CCK-8 method relative to control; type: functional; details: A549, light or radiation study, read-out: Activity; in short: as §3
[8] = Dark toxicity in human HaCaT cells assessed as cell viability at 10 uM under dark condition and measured after 72 hrs by CCK-8 method relative to control; type: cell-based; details: read-out: Activity; in short: as §3
[9] = Dark toxicity in human HeLa cells assessed as cell viability at 10 uM under dark condition and measured after 72 hrs by CCK-8 method relative to control; type: cell-based; details: read-out: Activity; in short: as §3
[10] = Thermal stability of compound in DMSO-d6 at 37.5 degree C measured after 1 day by 1H NMR spectroscopy analysis relative to control; type: physicochemical; details: 24 h
In short: (§4)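 Compound in DMSO-d6 followed by 1H NMR. Degradation taken from the intensity of three signals (one resiquimod, one BODIPY, and the linkage NH), each relative to the DMSO-d6 internal standard, and the three averaged.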

[11] = Thermal stability of compound in DMSO-d6 at 37.5 degree C measured after 2 days by 1H NMR spectroscopy analysis relative to control; type: physicochemical; details: 48 h; time 2 day; in short: as §4
[12] = Photorelease activity of the compound in DMSO-d6 measured within 90 mins under 660nm 400mW LED light by 1H NMR spectroscopy analysis relative to control; type: ADME; details: 1.5 h
[13] = Photorelease activity of the compound in aqueous solution at 30 uM under 647 nm 400mW LED light by 1H NMR spectroscopy analysis; type: ADME; details: buffer, time 10-40 min
[14] = Photorelease activity of the compound in aqueous solution at 30 uM under dark condition by 1H NMR spectroscopy analysis; type: ADME; details: buffer

Activity [1]: Active
Activity [2]: inactive
Activity [10]: 7%
Activity [11]: 11%
Activity [12]: ~ 90%
Activity [13]: Time-dependent-effect
Activity [14]: Not_active
SMILES: CCOCc1nc2c(NC(=O)OCC3=C4C(C)=CC(/C=C/c5ccc(OCCOCCOCCOC)cc5)=[N+]4[B-](C)(C)n4c(/C=C/c5ccc(OCCOCCOCCOC)cc5)cc(C)c43)nc3ccccc3c2n1CC(C)(C)O
Activity (AD293): Non-toxic
fold change (FC) [3]: ~2
Activity [4]: inactive
Activity [5]: inactive
viability at 72 h, 10 µM [6]: 2%
viability at 10 µM [7]: 55%
viability at 72 h, 10 µM [8]: 2%
viability at 72 h, 10 µM [9]: 4%
